From ChEMBL document CHEMBL1641480, “Antioxidant activity of a new C-glycosylflavone from the leaves of Ficus microcarpa” (Bioorg Med Chem Lett, 2011)
Active and inactive are the calls of the source. The rule behind the calls is not given here.

Assays:
Format in all cases: functional
[1] = Antioxidant activity assessed as peroxyl radical scavenging activity at 1 to 2 uM by ORAC assay
Method in brief: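 ORAC peroxyl-radical assay at 1.0 and 2.0 μM. Fluorescein is the radical target and 20 mM AAPH the generator. Fluorescence recorded every 2 min after AAPH, relative to the initial reading. Net area under the decay curve versus blank, expressed as μM Trolox equivalents against freshly prepared Trolox standard.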

[2] = Antioxidant activity assessed as copper ion radical scavenging activity at 2 uM
Method in brief: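 Cu(II)-reducing test: compound in distilled water mixed 40:160 with 0.5 mM CuCl2 plus 0.75 mM neocuproine in 10 mM phosphate buffer, pH 7.4. Absorbance read at 454 nm for 1 h. Reduced Cu(I) concentration measured at 2 μM compound.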

[3] = Metal chelating activity of the compound at 1 to 2 uM
Method in brief: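 Chelation: compound mixed 1:1 with CuSO4, then calcein added. Fluorescence read at excitation 485 nm and emission 535 nm, compared with calcein-only control. Tested at 1 and 2 μM; mean ± S.D.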

| Structure (SMILES) | Activity [1] | Activity [2] | Activity [3] |
| --- | --- | --- | --- |
| CCCCCCCCCCCCCCCCCC(=O)OC[C@H]1O[C@@H](O[C@H]2CC[C@@]3(C)C(=CC[C@H]4[C@@H]5CC[C@H]([C@H](C)CC[C@@H](CC)C(C)C)[C@@]5(C)CC[C@@H]43)C2)[C@H](O)[C@@H](O)[C@@H]1O | inactive | inactive | inactive |
| Oc1cc(O)c2c(c1)O[C@H](c1ccc(O)c(O)c1)[C@H](O)C2 | Active | Active | inactive |
| C[C@H](O)/C=C/[C@@]1(O)C(C)(C)C[C@H](O)C[C@@]1(C)O | inactive | inactive | inactive |
| CC[C@H](CC[C@@H](C)[C@H]1CC[C@H]2[C@@H]3CC=C4C[C@@H](O[C@@H]5O[C@H](CO)[C@@H](O)[C@H](O)[C@H]5O)CC[C@]4(C)[C@H]3CC[C@]12C)C(C)C | inactive | inactive | inactive |
| Oc1cc(O)c2c(c1)O[C@H](c1ccc(O)c(O)c1)[C@@H](O)C2 | Active | Active | inactive |
| O=c1cc(-c2ccc(O[C@@H]3O[C@H](CO)[C@@H](O)[C@H](O)[C@H]3O)cc2)oc2cc(O)c([C@@H]3O[C@H](CO)[C@@H](O)[C@H](O)[C@H]3O)c(O)c12 | – | inactive | inactive |
| C[C@H](/C=C/[C@]1(O)C(C)(C)C[C@@H](O)C[C@]1(C)O)O[C@H]1O[C@@H](CO)[C@H](O)[C@@H](O)[C@@H]1O | inactive | inactive | inactive |
| CC[C@H](CC[C@@H](C)[C@H]1CC[C@H]2[C@@H]3CC=C4C[C@@H](O)CC[C@]4(C)[C@H]3CC[C@]12C)C(C)C | inactive | inactive | inactive |
| O=c1cc(-c2ccc(O)cc2)oc2cc(O)c([C@@H]3O[C@H](CO)[C@@H](O)[C@H](O)[C@H]3O)c(O)c12 | – | inactive | inactive |
| C[C@@H]1C[C@H](O)CC(C)(C)[C@@]1(O)CC[C@H](C)O[C@H]1O[C@@H](CO)[C@H](O)[C@@H](O)[C@@H]1O | inactive | inactive | inactive |
| COc1cc(/C=C/CO)cc(OC)c1O[C@@H]1O[C@H](CO)[C@@H](O)[C@H](O)[C@H]1O | inactive | inactive | inactive |
| CC1=CC(=O)CC(C)(C)[C@H]1/C=C/[C@@H](C)O[C@@H]1O[C@H](CO[C@@H]2O[C@@H](CO)[C@H](O)[C@H]2O)[C@@H](O)[C@H](O)[C@H]1O | inactive | inactive | inactive |
| O=c1cc(-c2ccc(O)c(O)c2)oc2cc(O)c([C@@H]3O[C@H](CO)[C@@H](O)[C@H](O)[C@H]3O)c(O)c12 | Active | Active | inactive |
| O=c1cc(-c2ccc(O)cc2)oc2c([C@@H]3O[C@H](CO)[C@@H](O)[C@H](O)[C@H]3O[C@H]3OC[C@@](O)(CO)[C@@H]3O)c(O)cc(O)c12 | – | inactive | inactive |
